Experimental data as given in ChEMBL document CHEMBL1128486, “Farnesyl diphosphate-based inhibitors of Ras farnesyl protein transferase” (J Med Chem, 1995).

What follows are molecules tested against Mevalonate kinase (Rattus norvegicus, UniProt P17256) (assay: Inhibition of mevalonate kinase). Conditions: read-out: I50.
Outline: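 Mevalonate kinase was purified to homogeneity from rat liver and used for inhibition measurement.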

Mevalonate kinase, sequence (P17256 whole entry): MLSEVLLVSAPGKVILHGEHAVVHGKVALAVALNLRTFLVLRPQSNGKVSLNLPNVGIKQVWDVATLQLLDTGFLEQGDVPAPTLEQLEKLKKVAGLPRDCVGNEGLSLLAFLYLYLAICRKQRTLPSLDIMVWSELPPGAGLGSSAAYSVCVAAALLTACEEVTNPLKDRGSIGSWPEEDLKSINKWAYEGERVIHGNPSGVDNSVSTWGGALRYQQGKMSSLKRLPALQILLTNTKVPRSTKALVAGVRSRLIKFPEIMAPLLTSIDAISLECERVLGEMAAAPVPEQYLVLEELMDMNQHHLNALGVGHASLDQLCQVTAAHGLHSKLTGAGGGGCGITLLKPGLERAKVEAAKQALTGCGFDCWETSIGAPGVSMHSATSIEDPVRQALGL

IC50 [µM]	SMILES
> 200	CC(C)=CCC/C(C)=C/CC/C(C)=C/CNC(=O)C(CP(=O)(O)O)C(=O)O (centres undefined)

What follows are molecules tested against T1, Squalene synthase (Rattus norvegicus, UniProt Q02769) (assay: Inhibition of squalene synthase). Conditions: read-out: I50.
T1 sequence (Q02769 whole entry): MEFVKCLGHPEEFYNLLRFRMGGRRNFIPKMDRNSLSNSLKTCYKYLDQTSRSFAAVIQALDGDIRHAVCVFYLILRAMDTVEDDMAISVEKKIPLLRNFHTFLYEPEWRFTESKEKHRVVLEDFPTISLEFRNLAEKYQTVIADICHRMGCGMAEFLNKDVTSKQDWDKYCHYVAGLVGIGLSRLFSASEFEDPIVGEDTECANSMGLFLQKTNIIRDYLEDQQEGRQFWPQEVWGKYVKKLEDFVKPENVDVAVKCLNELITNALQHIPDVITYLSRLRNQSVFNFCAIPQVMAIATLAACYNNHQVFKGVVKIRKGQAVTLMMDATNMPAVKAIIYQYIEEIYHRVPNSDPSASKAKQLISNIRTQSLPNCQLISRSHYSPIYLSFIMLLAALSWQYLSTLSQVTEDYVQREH
Outline: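 Squalene synthetase was prepared from rat liver microsomes and used for I50 determination.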

IC50 [µM]	SMILES
516	CC(C)=CCC/C(C)=C/CC/C(C)=C/CNC(=O)C(CP(=O)(O)O)C(=O)O (centres undefined)

The molecules below were run against Protein farnesyltransferase (Sus scrofa) (assay: Inhibition of pig brain farnesyl transferase). Conditions: read-out: I50.

SMILES	IC50 [µM]
CC(C)=CCC/C(C)=C/CC/C(C)=C/CN(C)C(=O)C(CP(=O)(O)O)C(=O)O (centres undefined)	0.53
CC(C)=CCC/C(C)=C/CC/C(C)=C/C(=O)N[C@@H](CCC(=O)O)C(=O)O	11.5
CC(C)=CCC/C(C)=C/CC/C(C)=C/CCNC(=O)C(CP(=O)(O)O)C(=O)O (centres undefined)	17.8
CC(C)=CCC/C(C)=C/CC/C(C)=C/CNC(=O)CCC(=O)O	220
CC(C)=CCC/C(C)=C/CC/C(C)=C/C(=O)N[C@H](CP(=O)(O)O)C(=O)O	0.5
CC(C)=CCC/C(C)=C/CC/C(C)=C/CC(=O)N[C@H](CP(=O)(O)O)C(=O)O	0.05
CC(C)=CCC/C(C)=C/CC/C(C)=C/CC(=O)N[C@@H](CP(=O)(O)O)C(=O)O	1.7

The next lines start with the values.

IC50 [µM]	SMILES
12.6	CC(C)=CCC/C(C)=C/CC/C(C)=C/C(=O)N[C@@H](CC(=O)O)C(=O)O
30	CC(C)=CCC/C(C)=C/CC/C(C)=C/C(=O)N[C@H](CCC(=O)O)C(=O)O
25	CC(C)=CCC/C(C)=C/CC/C(C)=C/C(=O)N[C@H](CC(=O)O)C(=O)O
9	CCCCCCCCCCCCNC(=O)C(CP(=O)(O)O)C(=O)O (centres undefined)
55	CC(C)=CCC/C(C)=C/CCC(C)(C)CCNC(=O)C(CP(=O)(O)O)C(=O)O (centres undefined)
0.25	CC(C)=CCC/C(C)=C/CC/C(C)=C/C(=O)N[C@@H](CP(=O)(O)O)C(=O)O

Molecular target: Protein farnesyltransferase (Sus scrofa)
Assay: Inhibition of pig brain farnesyl transferase
Conditions: read-out: I50
Remark: another data set of the same source

IC50 [µM]	SMILES
4.6	CC(C)=CCC/C(C)=C/CC/C(C)=C/CNC(=O)CCP(=O)(O)O
115	CC(C)=CCC/C(C)=C/CC/C(C)=C/CNC(=O)CC(=O)O
41.5	CC(C)=CCC/C(C)=C/CC/C(C)=C/CNC(=O)CP(=O)(O)O

Molecular target: Protein farnesyltransferase (Sus scrofa)
Assay: Inhibition of pig brain farnesyl transferase
Conditions: read-out: I50
Remark: another data set of the same source

IC50 [µM]	SMILES
0.075	CC(C)=CCC/C(C)=C/CC/C(C)=C/CNC(=O)C(CP(=O)(O)O)C(=O)O (centres undefined)
